From the EternaBench riboswitch data come the findings set out here.

The data set has as its system MS2 coat protein. Description: apparent Kd, MS2 coat protein; higher = weaker binding; RNA-MaP array; FMN 200 µM where present. In a few lines: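 SNAP-549-labelled MS2 coat protein, doubled from 0.7 or 1.5 nM to 3 µM, was titrated over designs transcribed by stalled E. coli RNA polymerase on Illumina sequencing-chip clusters. Titrations were run without and then with constant ligand in 100 mM Tris-HCl pH 7.5, 80 mM KCl, 4 mM MgCl2, BSA, DTT, yeast tRNA and Tween-20. The apparent Kd is the median of filtered per-cluster fits to green signal normalised to red-channel RNA signal and control-cluster median Fmax.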

[1] abbreviates: designed as: ON switch for flavin mononucleotide, no ligand.
[2] abbreviates: ligand present: flavin mononucleotide, designed as: ON switch for flavin mononucleotide.
[3] abbreviates: designed as: OFF switch for flavin mononucleotide, no ligand.
[4] abbreviates: ligand present: flavin mononucleotide, designed as: OFF switch for flavin mononucleotide.

The term apparent Kd denotes a dissociation constant that holds for the conditions of the assay. Take “UUCACCUUAUUUUACAUGAGGAUCACCCAUGUUUUUUUUACGUAGGAUAUCGAUGCUUGUUUAUUCGAGAAGGACGAUGUAAGU”: the “apparent Kd” value is, setting by setting: under setting [1], 36.6 nM; under setting [2], 32.4 nM.

In the case of “AUGGUUGUCGUAGGAUAUGUAGGAUAUUCCUACAUGAGGAUCACCCAUGUUCGCAUGGAAGAAGGACGGAAGGACGAUGACCAU”, the “apparent Kd” value under setting [1] stood at 194 nM and the “apparent Kd” value under setting [2] was 132 nM.

Turning to “GUAUUGUGAGGAUAUCCAAUAUAUGACAUGAGGAUCACCCAUGUUUCCACUCGUACCUCCGGAGAAGGCACAGUUU”, the “apparent Kd” value by setting is: under setting [3], 28.3 nM; under setting [4], 24.3 nM.

Consider “GCAUCCAAAGUGAGGAUAUACCUCUGGAUACAGAGGUAGAAGGCACAUGAGGAUCACCCAUGUUACUAGGAUGC”, for which the “apparent Kd” value under setting [3] worked out at 12.9 nM and the “apparent Kd” value under setting [4] came to 17 nM.

For the sequence “AACACAACAUGAAACAUGAGGAUCACCCAUGUUGUUUGUAAUCAGGAUAUGAUCUCAAGAAUGAAUUAGAAGGGAUAUGGAUUU”, the “apparent Kd” value is, setting by setting: under setting [1], 31.8 nM; under setting [2], 39.6 nM.

As for “GGCACUAUCACAGGAUAUGCUUUCCUUUGGGAAGCAGAAGGGUGUAACAUGAGGAUCACCCAUGUGGUGCCAGGGCGUGAGCCC”, the “apparent Kd” value is 114 nM under setting [1] and 10.9 nM under setting [2].

Regarding “CUUAUGCGGCAGGAUAUCGUGCUUUUCGAGCAGCGAGAAGGGUCUACAUGAGGAUCACCCAUGUCAGUGGCUCU”, the “apparent Kd” value runs as follows: under setting [3], 18.3 nM; under setting [4], 37.8 nM.

As to “UUGUUCUGAGGAUAUACAUGAGGAUCACCCAUGUGUUUCUGCUUGGUGUCUAGCGAAUGUAGAAGGCUGUUCUC”, the “apparent Kd” value runs as follows: under setting [3], 21.7 nM; under setting [4], 22.9 nM.

For “CUGUAGAUAUCAGGAUAUCUAUUUCCUACAUGAGGAUCACCCAUGUAGGUGAUCAGCCAAGUAAAGGAGAAGGGAUAUCUAUAG”, the “apparent Kd” value runs as follows: under setting [1], 38.5 nM; under setting [2], 11 nM.

“UUGGACGUCGUAGGAUAUGUAGGAUAUUCCUACAUGAGGAUCACCCAUGUUGACAUGGAGGAAGGACAGAAGGACGAUGUCCAU”: the “apparent Kd” value by setting is: under setting [1], 667 nM; under setting [2], 98 nM.

Turning to “UGGUACUAGGGAGGAUAUGGGAAGAAACAUGAGGAUCACCCAUGUUUAAGAAUGCCGAGAGGCAACUAGAAGGCCCUAGUACCU”, the “apparent Kd” value under setting [1] worked out at 9.75 nM and the “apparent Kd” value under setting [2] turned out to be 4.99 nM.

In the case of “GACGCUAAAGGAUAUACAUGAGGAUCACCCAUGUUGAGGAAGGUUAGAUGAGGAGUAAGUAGAAGGUUAGGCGA”, the “apparent Kd” value reads like this: under setting [3], 38 nM; under setting [4], 35.6 nM.

Turning to “AAGUCAGCAGGAUAUGCGAUGUUGUGCUAGAUAGCGUGACCACAUGAGGAUCACCCAUGUAGAAGGGCUGGCUA”, the “apparent Kd” value is 30.9 nM under setting [3] and 20.2 nM under setting [4].

With “CGAUCGUGUAGAGGAUAUGUUAAACAUGAGGAUCACCCAUGUAAGGUAGAAAUUUUUAUAAACAUACAGAAGGCUACACGAUCG”, the “apparent Kd” value under setting [3] turned out to be 7.32 nM and the “apparent Kd” value under setting [4] worked out at 5.15 nM.

As to “CGUAGGAUCCAGAAGGCAUGAAACAUGAGGAUCACCCAUGUAAAAGACAUGAGGAUAUGGAUCCUACGAAAAGUGCGAAAGCAC”, the “apparent Kd” value under setting [1] turned out to be 3.69 nM and the “apparent Kd” value under setting [2] amounted to 3.4 nM.

With “GAUCAUGCAGGAUAUACAUUAACCAUGAAAACAUGGUUGUAACAUGAGGAUCACCCAUGUAGAAGGGCAUGAUC”, the “apparent Kd” value was found to be 14.2 nM under setting [3] and 21.3 nM under setting [4].

Regarding “GGAAAGAUGUUAGGAUAUGGCUUCCCGGUGAAGCCAGAAGGAACAUGAGGAUCACCCAUGUAAAGCGAGUGGCUCUUCUCUGGA”, the “apparent Kd” value by setting is: under setting [3], 18.6 nM; under setting [4], 65.9 nM.

For “AAUGGCGCGAUAGCGCUAAUUAAAACAUGAGGAUCACCCAUGUAGGAUAUCCUACCGAAAUGGUAGGAGAAGGACAAGCAAUGA”, the “apparent Kd” value came out at 23.5 nM under setting [3] and 18.7 nM under setting [4].

On to “CUGUUACAUGAGGAUCACCCAUGUAAGGAUAUCUGCCACUAGAGGGUCACUUUGGGAUGGAGAAGGUACACGGG”, for which the “apparent Kd” value runs as follows: under setting [3], 34.6 nM; under setting [4], 68.6 nM.

Consider “GUUAAGGUAGGAUAUACGAUAAUAUAGGGUAGAAUUAUAACACAUGAGGAUCACCCAUGUAGAAGGACCAAUUG”, for which the “apparent Kd” value by setting is: under setting [3], 31.2 nM; under setting [4], 39.5 nM.

In the case of “UGUAGGAGCAGAGGAUAUUACAUGAGGAUCACCCAUGUAUGAACCAAUAGCUGGAAACAGCAAUGUAAGAAGGCUGCUCCGACA”, the “apparent Kd” value under setting [3] turned out to be 12.2 nM and the “apparent Kd” value under setting [4] was 187 nM.

With “CGUUCAGCGAACGAUACGAAUGGACAUGAGGAUCACCCAUGUAGAAGGACAGGAGAAUAACGACUGUAGGAUAUACAUUUAGUG”, the “apparent Kd” value by setting is: under setting [3], 41.1 nM; under setting [4], 84.8 nM.

With “UACGUUCUACGCGACAUGAGGAUCACCCAUGUUAGCCGAUCACAGGAUAUGUUGGAGCCGGUCGAACAGAAGGGUGAGUCUGCU”, the “apparent Kd” value stood at 38.8 nM under setting [1] and 38.9 nM under setting [2].

As to “CUUCUGUCAGGAUAUGCGAAUCACCACUGGGUCAGUGGUGAGCAGAAGGGACAUGAGGAUCACCCAUGUAAAGU”, the “apparent Kd” value by setting is: under setting [3], 36.3 nM; under setting [4], 169 nM.

Regarding “AAAAAGGCAGGAUAUACAAAACAGGGAAACCUGAAAAGGAAACAUGAGGAUCACCCAUGUAGAAGGGCCAAGAA”, the “apparent Kd” value under setting [3] was 24.9 nM and the “apparent Kd” value under setting [4] was 35.3 nM.

As to “AUUAUGACCGAGUUAAGCUUCAAAACAUGAGGAUCACCCAUGUAGGAUAUCAGCACGAUAAGUGCUGAGAAGGACAUCUCGGUC”, the “apparent Kd” value was found to be 13.5 nM under setting [3] and 15.5 nM under setting [4].

On to “UGCUAGUGAGGAUAUGCUGGAAUAAAGAUUUGACGUGGCGAACAUGAGGAUCACCCAUGUAGAAGGCACAAUAC”, for which the “apparent Kd” value under setting [3] came to 12.8 nM and the “apparent Kd” value under setting [4] was found to be 15.7 nM.

For “UUGGACGUCGUAGGAUAUGUAGGAUAUUCCUACAUGAGGAUCACCCAUGUUGACAUGGUAGAAGGACAGAAGGACGAUGUCCAU”, the “apparent Kd” value under setting [1] stood at 423 nM and the “apparent Kd” value under setting [2] stood at 53.4 nM.

For “AUGGAUAUCACAGGAUAUGCUAUGGAUACCAUAGCAGAAGGGUGAUCCAUCCUAUGGCUGCACAUGAGGAUCACCCAUGUGUCC”, the “apparent Kd” value by setting is: under setting [1], 107 nM; under setting [2], 11.1 nM.

On to “AUAAUACAUGAGGAUCACCCAUGUAAUUUAACUUGUAAGAUCAAGGAUAUCAGCUCGAUUAGAGCUGAGAAGGUGAUCACAUGU”, for which the “apparent Kd” value under setting [1] was determined as 154 nM and the “apparent Kd” value under setting [2] came to 229 nM.

On to “CCGAAUGUCACAGGAUAUGGUCCGGGCUCGCGACCAGAAGGGUGAUCUCACAUGAGGAUCACCCAUGUGUAGGCGUUAGGCUAC”, for which the “apparent Kd” value under setting [1] is 36.3 nM and the “apparent Kd” value under setting [2] turned out to be 260 nM.

For the sequence “CGUCGAAAGGCGGGUCCAUCACCACAUGAGGAUCACCCAUGUAAGGAUAUCGGACUCAGAAAGAGCGAGAAGGUACAUAGUUAA”, the “apparent Kd” value reads like this: under setting [3], 6.01 nM; under setting [4], 6.53 nM.

In the case of “UAGCUCCAUGUGAGGAUAUAGACUCGGACCCGGGAUUAGAAGGUACAUGAGGAUCACCCAUGUAUCCAACUUGU”, the “apparent Kd” value under setting [3] turned out to be 15.3 nM and the “apparent Kd” value under setting [4] was determined as 16.6 nM.

“CGCCGACAUGAGGAUCACCCAUGUCACAACUGGUCAGGAUAUGGUAUGAAAUGGCUAUUGCCAGAAGGGACCUCAG”: the “apparent Kd” value worked out at 40.9 nM under setting [1] and 20.4 nM under setting [2].

Regarding “AUCAGCUCGUCAGGAUAUACGUCACUGCGUCAGCAGUGUGGUAAGAUCACAUGAGGAUCACCCAUGUAGAAGGGACGAGGUGAU”, the “apparent Kd” value under setting [3] came to 14.9 nM and the “apparent Kd” value under setting [4] was 265 nM.

“GCCUCAAGUGAAGGAUAUACGAGGCCAAAUACAGUAGAAGGUCACAUGAGGAUCACCCAUGUCCCAAAGGGUGCGCAUGCGCUC”: the “apparent Kd” value stood at 40.4 nM under setting [3] and 210 nM under setting [4].

For the sequence “AUUUUAAUGUCAGGAUAUGUUAGUUUAUACAUAGUAGAAGGGAUAAUUAUACUCAUGUACAUGAGGAUCACCCAUGUUAAAUAA”, the “apparent Kd” value by setting is: under setting [1], 163 nM; under setting [2], 98.1 nM.

Take “GUAUAUAUUACAUGAGGAUCACCCAUGUCAGAACGGGUAAUCAGAAGGUAUUAUUAGAGAAAGAGUAAGGAUAUGAUUAUAUAC”: the “apparent Kd” value reads like this: under setting [1], 622 nM; under setting [2], 181 nM.

Turning to “CCUCCACAUUAGGAUAUCGUCACAGAAAUGUGACGAGAAGGAAUGACAUGAGGAUCACCCAUGUUAUCGUGAUG”, the “apparent Kd” value was 21.2 nM under setting [3] and 54.9 nM under setting [4].

With “AGUGUCAUCGAGAAGGCCUCAUGAACAUGAGGAUCACCCAUGUAAAAUGGGAGGAUAUCGAUGAUACAGCUACGUUUCGUAGCA”, the “apparent Kd” value under setting [1] is 74.4 nM and the “apparent Kd” value under setting [2] was determined as 28.5 nM.

Take “CUGAGGUCAGGAUAUGCAUGGCGGGACUUGCGUCGUGGCGUGCAGAAGGGACAUGAGGAUCACCCAUGUGGAGU”: the “apparent Kd” value reads like this: under setting [3], 165 nM; under setting [4], 287 nM.

“CCCACGUCAGGAUAUCCAAAGGUCCGAAAUAACGGUACUUUGGAGAAGGGACAUGAGGAUCACCCAUGUCCUCG”: the “apparent Kd” value under setting [3] came to 18.9 nM and the “apparent Kd” value under setting [4] came to 28.8 nM.

For the sequence “ACAUGAGGAUCACCCAUGUCUGCAUAGGAUAUUGAGGAUUAGGCAUAUUAUUAUGGAUUUGCCCACAAGAAGGAUGAAAUUGUU”, the “apparent Kd” value under setting [1] was determined as 20.1 nM and the “apparent Kd” value under setting [2] was 13.4 nM.

For the sequence “AUAGUGCCGGAGAAGGACGUACCACAUGUUGAUCACCGAUAUAAGGAACGUAGGAUAUUCGACAUGAGGAUCACCCAUGUGGAU”, the “apparent Kd” value reads like this: under setting [1], 101 nM; under setting [2], 64.7 nM.

Turning to “AAGCUCGUGUGAGGAUAUGCCGCCGUUUCGGCUGCAGAAGGUGCUACGUUACAUGAGGAUCACCCAUGUCUCUGUUGUUUCGUG”, the “apparent Kd” value by setting is: under setting [1], 23 nM; under setting [2], 22.3 nM.

“CGGAUCGCAUGAGGAUAUGGUCAGCUUUGCUGACCAGAAGGCAUGUCAUAAGACAUGAGGAUCACCCAUGUAGUUAAGAUCCGA”: the “apparent Kd” value under setting [1] was 576 nM and the “apparent Kd” value under setting [2] was 46.3 nM.

In the case of “CUCUUGUCAGGAUAUGCUGCUCGUCACGAAAGUGAUGAGUAGCAGAAGGGACAUGAGGAUCACCCAUGUAAAUA”, the “apparent Kd” value reads like this: under setting [3], 53.7 nM; under setting [4], 17.5 nM.

As to “AAAAUCUAUAGAGGAUAUCCAUACACUACAUACGGAGAAGGCUAACAAUCAUGAGGACAUGAGGAUCACCCAUGUUGUGACCAU”, the “apparent Kd” value was 24.8 nM under setting [1] and 17.2 nM under setting [2].
